Data on one molecule can be found in ChEMBL document CHEMBL3526015, “Metabolism of the c-Fos/activator protein-1 inhibitor T-5224 by multiple human UDP-glucuronosyltransferase isoforms” (Drug Metab Dispos, 2011).

The target in data set [1] is T1, UDP-glucuronosyltransferase 1A1 (Homo sapiens, UniProt P22309).
T1 sequence (P22309 whole entry): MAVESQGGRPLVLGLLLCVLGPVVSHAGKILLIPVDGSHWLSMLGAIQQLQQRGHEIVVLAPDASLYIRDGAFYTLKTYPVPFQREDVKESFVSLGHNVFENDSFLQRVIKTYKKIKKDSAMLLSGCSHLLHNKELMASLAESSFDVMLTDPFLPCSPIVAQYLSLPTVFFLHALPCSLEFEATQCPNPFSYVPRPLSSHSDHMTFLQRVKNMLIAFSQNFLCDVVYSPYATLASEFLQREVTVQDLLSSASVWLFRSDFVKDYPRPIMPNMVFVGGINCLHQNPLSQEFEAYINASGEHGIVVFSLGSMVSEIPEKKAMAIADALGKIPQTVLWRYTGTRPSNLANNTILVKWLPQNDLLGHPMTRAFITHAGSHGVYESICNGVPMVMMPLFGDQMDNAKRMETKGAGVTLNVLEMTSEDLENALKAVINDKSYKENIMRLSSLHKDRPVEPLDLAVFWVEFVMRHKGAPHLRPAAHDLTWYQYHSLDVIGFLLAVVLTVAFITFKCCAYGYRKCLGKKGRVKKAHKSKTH
Put plainly: Drug metabolism assessed as human UGT1A1-mediated T-5224 hydroxyl O-glucuronide formation at 10 uM […] in presence of beta-estradiol by HPLC method. The format is ADME. The settings on record: recombinant enzyme. The method in brief:
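Pooled human liver microsomes or recombinant UGT1A1 were incubated with 10 μM T-5224, 2 mM UDPGA and β-estradiol at 0–500 μM (2% DMSO), in Tris-HCl/MgCl2/alamethicin buffer. Incubation was 10 min (liver microsomes) or 60 min (UGT1A1) at 37°C. G2/G3 were read by HPLC at 290 nm, as mean ± SD, n = 3.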

Data set [2] concerns Liver microsome. Put plainly: Drug metabolism in human liver microsomes assessed as T-5224 hydroxyl O-glucuronide formation per mg protein after 10 to 60 mins by HPLC method. The data set is classed as ADME. The method in brief:
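Pooled liver (0.5 mg protein/mL) or intestinal (0.25 mg protein/mL) microsomes in 50 mM Tris-HCl pH 7.5, 8 mM MgCl2, alamethicin, 2% DMSO. T-5224 at 1–50 μM, 5 min preincubation at 37°C, started with 2 mM UDPGA. Incubated 10 min, or 20 min for intestinal microsomes at 1–5 μM. Acetonitrile stop, glucuronides by HPLC at 290 nm. Triplicates fitted to a substrate-inhibition model.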

The target of data set [3] is T1, UDP-glucuronosyltransferase 1A1. Kind of data set: Substrate inhibition of human UGT1A1-mediated T-5224 acyl O-glucuronide formation after 10 to 60 mins in presence of UDP-glucuronic acid by HPLC method. The format is ADME. The procedure, abridged:
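Recombinant human UGT1A1, UGT1A3 or UGT1A8 from baculovirus-infected insect cells (0.1 mg protein/mL) in 50 mM Tris-HCl pH 7.5, 8 mM MgCl2, alamethicin, 2% DMSO. T-5224 at 1–50 μM with 2 mM UDPGA for 60 min at 37°C. HPLC with UV at 290 nm. Triplicates fitted to a substrate-inhibition model. kcat uses UGT content quantified by immunoblot against recombinant UGT1A1/UGT2B4 standards.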

Data set [4] shares this target. Put plainly: Drug metabolism assessed as Vmax/Km ratio for human UGT1A1-mediated T-5224 acyl O-glucuronide formation per mg protein after 10 to 60 mins in presence of UDP-glucuronic acid by HPLC method. The format is ADME. The settings on record: recombinant enzyme. The method in brief: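 Kinetics used recombinant UGT1A1, 1A3 or 1A8 (0.1 mg protein/mL) with T-5224 at 1–50 μM, 2 mM UDPGA and 60 min at 37°C, in triplicate. G2/G3 were measured by HPLC at 290 nm and fitted to a substrate-inhibition model (Vmax, Km, Ksi). UGT content was quantified by immunoblot, and kcat = Vmax/E0 was derived from it.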

The subject of data set [5] is Liver microsome. Put plainly: Drug metabolism in pooled human liver microsomes assessed as T-5224 acyl O-glucuronide formation in presence of UDPGA by LC-MS/MS method. The data set is classed as ADME.
Data set [6] can be described thus: Drug metabolism in human intestinal microsomes assessed as T-5224 acyl O-glucuronide formation per mg protein after 10 to 60 mins by HPLC method. The data set is classed as ADME, Intestine, Microsome. The method in brief: (§1)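 Pooled liver microsomes (0.5 mg/mL) were incubated 10 min. Pooled intestinal microsomes (0.25 mg/mL) ran 10 min at T-5224 10–50 μM and 20 min at 1–5 μM. Buffer was 50 mM Tris-HCl pH 7.5 with 8 mM MgCl2, alamethicin and 2 mM UDPGA, at 37°C, in triplicate. Glucuronides G2/G3 were read by HPLC at 290 nm and fitted for Vmax/Km.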

In data set [7] the test system is Liver microsome. Kind of data set: Drug metabolism in human liver microsomes assessed as T-5224 acyl O-glucuronide formation after 10 to 60 mins by HPLC method. The data set is classed as ADME. The procedure, abridged: as §1
The test system of data set [8] is Liver microsome. Put plainly: Drug metabolism in pooled human liver microsomes assessed as T-5224 acyl O-glucuronide formation at 10 uM after 10 mins by HPLC method. The data set is classed as ADME. The method in brief:
(§2)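 T-5224 at 10 μM incubated for 10 min at 37°C with UDPGA (2 mM) in pooled liver (0.5 mg protein/mL) or intestinal (0.25 mg protein/mL) microsomes. Buffer was 50 mM Tris-HCl pH 7.5 with 8 mM MgCl2 and alamethicin, after 5 min preincubation. Stopped with acetonitrile; glucuronides quantified by HPLC at 290 nm.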

Data set [9] relates to Liver microsome. Put plainly: Drug metabolism in pooled human liver microsomes assessed as T-5224 hydroxyl O-glucuronide formation at 10 uM after 10 mins by HPLC method. The data set is classed as ADME. The method in brief: as §2
Data set [10] in a line: Drug metabolism in pooled human intestinal microsomes assessed as T-5224 acyl O-glucuronide formation at 10 uM after 10 mins by HPLC method. The data set is classed as ADME, Intestine, Microsome. The procedure, abridged:
as §2

The target of the next data set is T2, Cytochrome P450 2B6 (Homo sapiens, UniProt P20813).
T2 sequence (P20813 whole entry): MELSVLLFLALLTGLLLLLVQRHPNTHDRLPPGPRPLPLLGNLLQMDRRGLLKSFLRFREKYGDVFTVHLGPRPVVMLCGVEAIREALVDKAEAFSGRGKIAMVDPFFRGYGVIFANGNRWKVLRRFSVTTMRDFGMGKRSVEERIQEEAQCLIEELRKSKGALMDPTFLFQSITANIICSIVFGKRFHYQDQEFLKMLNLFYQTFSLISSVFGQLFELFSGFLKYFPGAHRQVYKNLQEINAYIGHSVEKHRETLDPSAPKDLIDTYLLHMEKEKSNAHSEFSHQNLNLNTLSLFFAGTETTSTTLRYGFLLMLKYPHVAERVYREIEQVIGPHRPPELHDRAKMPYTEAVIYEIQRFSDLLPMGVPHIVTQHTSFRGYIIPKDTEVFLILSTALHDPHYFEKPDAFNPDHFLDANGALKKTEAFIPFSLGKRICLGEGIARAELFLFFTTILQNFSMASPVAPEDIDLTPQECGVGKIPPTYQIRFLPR
Kind of data set: Drug metabolism assessed as human CYP2B6-mediated metabolite formation at 2 uM after 30 mins by HPLC method. The format is ADME. The settings on record: recombinant enzyme, 0.5 h. The method in brief: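 Each recombinant human P450 was used at 50 pmol/mL with an NADPH-generating system and 2 μM 14C-T-5224 (0.5% DMSO final). Buffer was 100 mM Tris-HCl pH 7.5, except 100 mM potassium phosphate pH 7.4 for CYP2A6 and CYP2C9*1. Incubation ran 30 min at 37°C and was stopped with acetonitrile/methanol. Radioactive metabolite peaks were detected by C18 HPLC.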

For the molecule `O=C(O)CCc1cc(C(=O)c2ccc(OC3CCCC3)cc2O)ccc1OCc1ccc2c(O)noc2c1`, the Drug metabolism result in data set [1] is recorded as “metabolite_detected”; with Liver microsome [5] it was “metabolite_detected”; in the data set on Liver microsome [8] it was “metabolite_detected”; in the data set with Liver microsome [9] it was “metabolite_detected”; in [10], “metabolite_detected”; at Cytochrome P450 2B6, “metabolite_not_detected”. Besides, the figures for the Vmax (with Liver microsome [2]; in data set [6]) were 305 pmol/min and 241 pmol/min, respectively. In addition, the Ki in data set [3] was 1540 nM. Moreover, in data set [4], the Vmax/Km turned out to be 83.9 µL/min. Further, in the data set on Liver microsome [7], the Km is 4.93 µM.
